Screening results as filed in PubChem BioAssay.
NR2E3 ag-1 – agonists of human NR2E3 nuclear receptor; AID 602229; CHO-S Gal4-NCOR/VP16-NR2E3 two-hybrid, luciferase; 360,000 tested, 0.35% active; inhibition of corepressor binding, % at 3.98 µM;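 active = inhibition above the mean of all tested compounds plus 3 SD, cut at about 70% in these data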;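 note: higher means lower luciferase signal from less NR2E3 corepressor binding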
Rev-erbA mod – modulates human Rev-erb alpha binding to DNA; AID 1259318; P20393; Rev-erbα–FITC-DNA binding, fluorescence polarization, 90 min; activity, % at 10 µM; 370,000 tested, 0.79% active;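 active = activity above about 14%, limit read from the data; passing the limit was not always enough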
Target sequence (P20393 whole entry, looked up): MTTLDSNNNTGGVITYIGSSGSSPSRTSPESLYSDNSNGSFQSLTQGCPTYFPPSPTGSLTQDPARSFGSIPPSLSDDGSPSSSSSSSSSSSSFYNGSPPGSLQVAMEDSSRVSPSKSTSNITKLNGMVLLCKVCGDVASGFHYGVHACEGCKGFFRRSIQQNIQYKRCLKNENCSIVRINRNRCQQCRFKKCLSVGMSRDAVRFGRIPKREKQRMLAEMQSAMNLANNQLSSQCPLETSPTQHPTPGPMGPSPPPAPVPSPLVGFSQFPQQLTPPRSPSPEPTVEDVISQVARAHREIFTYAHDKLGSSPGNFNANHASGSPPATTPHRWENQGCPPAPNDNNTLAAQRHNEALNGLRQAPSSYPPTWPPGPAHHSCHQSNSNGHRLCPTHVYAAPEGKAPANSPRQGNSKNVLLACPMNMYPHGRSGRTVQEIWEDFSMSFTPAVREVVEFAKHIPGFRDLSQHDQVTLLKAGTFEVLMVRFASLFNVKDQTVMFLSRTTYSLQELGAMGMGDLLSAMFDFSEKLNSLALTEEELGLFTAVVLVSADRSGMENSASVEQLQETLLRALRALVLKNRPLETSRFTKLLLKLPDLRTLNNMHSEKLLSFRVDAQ
VLA-4 inh – inhibition in a human VLA-4 binding assay; P13612; VLA-4 expressing cells, ligand binding flow cytometry; inhibition, % (about 7 µM as worked out from the volumes in the protocol); 330,000 tested, 0.2% active; AID 2557; in the data active = inhibition above about 50%
NR2E3 ag-2 – agonists of human nuclear receptor NR2E3. 320,000 tested, 0.12% active. GST-NR2E3/biotin-RetCOR TR-FRET, 1536-well. inhibition of corepressor binding, % at 4.78 µM;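 active = percent inhibition above the cutoff of mean plus 3 SD of all tested compounds, set per screening campaign, cut at about 20% in these data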
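System: GST-tagged NR2E3 plus biotinylated RetCOR corepressor; Buffer or medium: pH 7.5 Tris-based buffer; Probe or stimulus: RetCOR corepressor, biotinylated, 7 nM; Doses: compound at 4.8 µM, single dose; Schedule: 5 h incubation at 4 °C; Technique: time-resolved FRET; Evaluation: percent inhibition of TR-FRET ratio; Replication: one well per compound, singlicate testing.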
PG9 binder – PG9 antibody binding by small molecule. TR-FRET gp120-PG9 antibody binding. inhibition, % at 6.7 µM. 360,000 tested, 0.43% active. AID 624416; in the data active = inhibition above about 8.5%
NR1D1 mod conf – confirmation of modulators of human Rev-erb alpha DNA binding; AID 1259319; 3,000 tested, 61% active; shares compounds with Rev-erbA mod; activation, % at 25 µM; Rev-erb alpha FITC-DNA binding, fluorescence polarization, 90 min;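 active = activation at or above a set limit, or at least 3 SD above the negative control mean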
RORg counter – RORgamma DNA-binding activity, dose-response counter-screen | 910 tested, 8% active | AID 1259320 | IC50, µM | purified RORgamma protein-FITC-DNA binding, fluorescence polarization | shares compounds with Rev-erbA mod;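 active = Compounds whose fitted half-maximal concentration for disrupting protein-DNA binding is below 10 micromolar; the record names Rev-erb in its text, so the target is in doubt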
Of the large screens only hits and unclear results are named; the others gave an inactive call (follow-up assays come after a bar, where shown). Compounds with a hit are over-represented: about 1.6% of the library has one in this group of screens.

COC(=O)[C@]1(Cc2ccccc2)N[C@H](c2ccc(-c3cccc(Cl)c3)c(OC)c2)[C@@H]2C(=O)N(C)C(=O)[C@@H]21	Rev-erbA mod 25.1 (no result: VLA-4 inh, NR2E3 ag-2) | NR1D1 mod conf 17.2
Cc1ccnc2c1ccc1ccccc12	none
Cc1ccc2[nH]ccc(=O)c2c1	none
CSc1nc2ccc3nc(NC(=O)c4ccccc4)sc3c2s1	Rev-erbA mod 38 | NR1D1 mod conf inactive
CN(C)c1cccc(NC(=O)c2cccc3ccccc23)c1	none
COc1c(O)cccc1[C@@H](O)C1CCN(CCc2ccc(F)cc2)CC1	Rev-erbA mod 19 | NR1D1 mod conf inactive
CCn1cc(C(=O)Nc2ncccc2O)c(=O)c2cc(F)c(N3CCN(C(=O)c4ccco4)CC3)cc21	none
CN(C(=O)Cn1cnc([N+](=O)[O-])n1)C1CCCCC1	none
CCCCCCSc1cc(-c2nc3cc(C)ccn3c2NC2CCCCC2)ccc1OC	none
CCN(CC)c1ccc(/C=c2\sc3nnc(-c4ccccc4Cl)n3c2=O)cc1	Rev-erbA mod 18.9 | NR1D1 mod conf inactive
COc1ccc(C2CCC3(CCC(=O)N3CCO)CC2)cc1 (stereo not drawn)	none (no result: NR2E3 ag-1, VLA-4 inh, NR2E3 ag-2, PG9 binder)
CCOc1ccc(C)cc1-n1nc2ccccc2n1	none
COC(=O)[C@]12C[C@H](CC(=O)NCc3ccc(C)o3)C(=O)N(Cc3ccccc3)C1=C[C@H](COCc1ccccc1)O[C@@H]2C	none (no result: NR2E3 ag-1, VLA-4 inh, NR2E3 ag-2, PG9 binder)
CC[n+]1ccc(/C=C/c2c[nH]c3ccccc23)cc1	Rev-erbA mod 134 | NR1D1 mod conf 131 | RORg counter inactive
COc1ccc2[nH]c(C(=O)Nc3cccc(C)n3)cc2c1	none
Cc1cccnc1NC(=O)c1c(O)c2cccc3c2n(c1=O)CCC3	none
Cc1cc(C)c(C#N)c(SCC(=O)N2CCCCC2)n1	none
O=C(C1=C(O)C(=O)N(Cc2ccco2)C1c1cccs1)c1cccs1 (stereo not drawn)	none
Cc1ccc2nc(SCc3ccccc3)c(C=O)c(=O)n2c1	Rev-erbA mod 42 | NR1D1 mod conf 30
CCCCNC(=O)c1cc2n(n1)C(C(F)(F)F)CC(c1ccccc1)N2 (stereo not drawn)	none
O=C(CSc1ccccc1)NC1CCCCN(Cc2cccc(Cl)c2)C1=O (stereo not drawn)	none (no result: NR2E3 ag-1, VLA-4 inh, NR2E3 ag-2, PG9 binder)
O=C(Nc1nc(-c2cccs2)c(-c2cccs2)s1)C1CCCC1	Rev-erbA mod 80.3 (no result: VLA-4 inh, NR2E3 ag-2) | NR1D1 mod conf 113.9 | RORg counter inactive
C=CCn1c(=NC(=O)c2ccco2)sc2cc(C(=O)OC)ccc21	Rev-erbA mod 27.6 | NR1D1 mod conf 34.8 | RORg counter inactive
O=C1C=C(N2CCOCC2)c2cccc3cccc1c23	none (no result: VLA-4 inh, NR2E3 ag-2)
C=CCC[C@@H](Cc1ccc(F)cc1)C(=O)OC[C@H](C)NC(=O)[C@@H](CC=C)CC(=O)N(CCO)Cc1ccccc1	Rev-erbA mod 13 (no result: NR2E3 ag-2) | NR1D1 mod conf inactive
Cc1ccc(-n2nccc2-c2nn(-c3cccc(C(F)(F)F)c3)c(=O)n(C)c2=O)cc1	Rev-erbA mod 33 | NR1D1 mod conf inactive
COc1ccc(-c2cc(C(F)(F)F)c(C#N)c(SCC(=O)Nc3nc(C)co3)n2)cc1	Rev-erbA mod 47 (no result: PG9 binder) | NR1D1 mod conf 43 | RORg counter inactive
CCc1nnc(NC(=O)C2CCN(c3ncnc4sc(C)c(C)c34)CC2)s1	Rev-erbA mod 35 | NR1D1 mod conf inactive
c1ccc(Oc2nnc(-c3cccs3)c3ccccc23)cc1	Rev-erbA mod 26 | NR1D1 mod conf inactive
CC(=O)c1ccc(N2CCN(c3ccc(C(F)(F)F)cn3)CC2)cc1	Rev-erbA mod 37 | NR1D1 mod conf 29
CCOC(=O)CC(=O)CSc1nc(N)c(C#N)c(-c2ccc(F)cc2)c1C#N	none
CCc1ccc(-c2cc3c(=O)n(CC(=O)N4CCCCCC4)nc(C)n3n2)cc1	none
COc1ccc2c(/C=C/c3cc[n+](C)cc3)c[nH]c2c1	Rev-erbA mod 46 | NR1D1 mod conf 31 | RORg counter inactive
Cc1cc(C)cc(-n2ncc3c2CCCC3NC(=O)c2cc(C)n(C)n2)c1 (stereo not drawn)	none
CC1(C)Cc2c(c(N3CCCC3)nc3sc(C(=O)Nc4ccccc4)c(N)c23)CO1	Rev-erbA mod 50 | NR1D1 mod conf 44 | RORg counter inactive
Cc1cc(C)c2nc(SCC(=O)N3CCCCC3)c(C#N)cc2c1	Rev-erbA mod 27 (no result: VLA-4 inh, NR2E3 ag-2) | NR1D1 mod conf 23
Cc1cc(N2CCC[C@@H]2C)nc2ccccc12	none (no result: NR2E3 ag-1, VLA-4 inh, NR2E3 ag-2, PG9 binder)
C=CCc1c(C)c(C#N)c2nc3ccccc3n2c1N1CCCCC1	Rev-erbA mod 43 | NR1D1 mod conf inactive
CN(C(=O)CSc1nc(-c2ccc(C(C)(C)C)cc2)c(C#N)c(=O)[nH]1)C1CCCCC1	none
CC(=O)Nc1ccc(NC(=O)CSc2nc3ccccc3nc2N2CCC(C)CC2)cc1	Rev-erbA mod 45 | NR1D1 mod conf 21
COc1nnc(-c2ccc(C)cc2)c2ccccc12	none (no result: NR2E3 ag-2)
O=C(Nc1nnc(-c2ccc(F)cc2)s1)C1CCN(S(=O)(=O)c2ccc(Cl)cc2)CC1	Rev-erbA mod 121 | NR1D1 mod conf inactive
COc1cc(/C=C/C(=O)OCC(=O)NCCc2ccccc2)cc(OC)c1OC	none
CC(C)(NS(=O)(=O)OCC(Cl)(Cl)Cl)c1ccccc1	none
O=C(Nc1ccc(Br)cc1F)c1ccc2nsnc2c1	Rev-erbA mod 31 | NR1D1 mod conf 22
C=CCn1c(=NC(=O)c2ccco2)sc2cc(C(=O)OCC)ccc21	Rev-erbA mod 29.1 | NR1D1 mod conf 23.4
Cc1cc(C)c(C#N)c(SCCS(=O)(=O)c2ccc(C(C)(C)C)cc2)n1	Rev-erbA mod 24 | NR1D1 mod conf inactive
O=c1c2cnn(-c3ccccc3)c2nc(-c2cccs2)n1-c1ccc(Br)cc1	Rev-erbA mod 38 | NR1D1 mod conf inactive
Cc1cc(SCC(=O)N2CCCC2=O)nc2c(C)cccc12	none
COC(=O)C[C@H]1CC[C@H]2[C@H](COc3ccc(NC(=O)C4CCOCC4)cc3C(=O)N2C)O1	none (no result: NR2E3 ag-1, VLA-4 inh, NR2E3 ag-2, PG9 binder)
COc1ccc(/C=C2\Oc3cc(OC(=O)N4CCOCC4)ccc3C2=O)c(OC)c1	Rev-erbA mod 22 | NR1D1 mod conf inactive
C=C(C)Cc1c(C)c(C#N)c2nc3ccccc3n2c1N1CCCCC1	Rev-erbA mod 25 | NR1D1 mod conf inactive
CCc1ccc(-c2cc3c(=O)n(CC(=O)N4CCCC4)nc(C)n3n2)cc1	Rev-erbA mod 49 | NR1D1 mod conf 20
COc1cccc(N2CCN(CC(=O)NCc3ccccc3C)CC2)c1	none (no result: NR2E3 ag-1, VLA-4 inh, NR2E3 ag-2, PG9 binder)
CC(C)(C)C(=O)Cn1c(=O)n(CC2CCCO2)c(=O)c2ccccc21 (stereo not drawn)	none
COc1ccc(Nc2nc(N)c(C(=O)c3ccc(F)cc3)s2)cc1	none
Cc1coc(NC(=O)CSc2nc(-c3ccc(Cl)cc3)cc(C(F)(F)F)c2C#N)n1	Rev-erbA mod 78 | NR1D1 mod conf 66 | RORg counter inactive
C=CCN(C)C(C#CCCCC)c1ccccc1 (stereo not drawn)	none (no result: NR2E3 ag-1, VLA-4 inh, NR2E3 ag-2, PG9 binder)
